Like-named read-outs stand apart in the source and are kept apart here.
Experiments:
PaTrmD [1] = biological target: T1, PaTrmD (Pseudomonas aeruginosa, UniProt Q9HXQ1); experiment: TrmD inhibitor assay; format: biochemical; settings: for reduction of enzyme inhibitory activity compared with the alkyl chain: ethylene glycol substituents
T1 sequence (Q9HXQ1 5-250): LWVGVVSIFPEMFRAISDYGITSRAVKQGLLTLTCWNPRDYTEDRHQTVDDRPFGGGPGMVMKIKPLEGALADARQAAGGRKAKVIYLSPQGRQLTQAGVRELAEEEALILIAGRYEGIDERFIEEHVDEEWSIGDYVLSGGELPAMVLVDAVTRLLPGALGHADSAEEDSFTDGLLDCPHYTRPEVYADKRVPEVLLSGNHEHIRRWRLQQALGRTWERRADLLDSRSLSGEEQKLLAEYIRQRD
Outline: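 E. coli-expressed PaTrmD (IMAC and size-exclusion purified, 8 nM) was preincubated 15 min at ambient temperature with serially diluted inhibitor (0–500 μM). Reaction buffer was 50 mM Tris-HCl pH 8.0, 80 mM NaCl, 1 mM MgCl2, 0.5 mM DTT and 0.01% Triton X-100, with 2 μM SAM and 0.5 μM in vitro-transcribed tRNALeu(CAG). Reactions ran 45 min at 37 °C. SAH was detected by MTase-Glo luminescence against an SAH standard curve.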

[2] = test system: collection of Gram-positive and Gram-negative bacteria; experiment: Single-dose; format: cell-based; settings: against Gram-positive bacteria and mycobacteria; single dose 100 μM
PaTrmD [3] = biological target: T1, PaTrmD; experiment: Surface plasmon resonance; format: binding; settings: SPR
PaTrmD [4] = biological target: T1, PaTrmD; experiment: Thermal stability; format: binding
PaTrmD [5] = biological target: T1, PaTrmD; settings: ref 15 (Hill et al.); cited from earlier work
SaTrmD = biological target: T2, SaTrmD (Staphylococcus aureus, UniProt Q2FZ43); settings: cited from earlier work
T2 sequence (Q2FZ43 1-245): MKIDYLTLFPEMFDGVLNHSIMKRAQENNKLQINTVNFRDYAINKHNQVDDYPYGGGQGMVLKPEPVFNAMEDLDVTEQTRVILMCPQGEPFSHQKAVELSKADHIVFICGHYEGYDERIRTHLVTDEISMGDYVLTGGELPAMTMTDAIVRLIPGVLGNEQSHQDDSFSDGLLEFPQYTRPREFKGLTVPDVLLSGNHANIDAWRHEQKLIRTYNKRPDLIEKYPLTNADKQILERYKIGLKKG

bacteria = settings: in words; cited from earlier work
[6] = PaTrmD, O^6-substituted thienopyrimidinones, NA = not active up to 50 μM

N-(4-((Benzylamino)methyl)benzyl)-4-propoxythieno[2,3-d]pyrimidine-5-carboxamide [Compound 40]
IC50 (PaTrmD [1]; [6]): > 50 µM

N-(4-((Benzylamino)methyl)benzyl)-4-methoxythieno[2,3-d]pyrimidine-5-carboxamide [Compound 39]
IC50 (PaTrmD [1]; [6]): > 50 µM

CCCCCCCCCCCCNCc1ccc(CNC(=O)c2csc3nc[nH]c(=O)c23)cc1 [Compound 24, N-(4-((Dodecylamino)methyl)benzyl)-4-oxo-3,4-dihydrothieno[2,3-d]pyrimidine-5-carboxamide]
growth inhibitory activity at 100 μM [2]: showed growth inhibitory activity

N-(4-(Morpholinomethyl)benzyl)-4-propoxythieno[2,3-d]pyrimidine-5-carboxamide [Compound 46]
IC50 (PaTrmD [1]; [6]): > 50 µM

O=C(NCc1ccc(CN2CCOCC2)cc1)c1csc2nc[nH]c(=O)c12 [Compound 10, N-(4-(Morpholinomethyl)benzyl)-4-oxo-3,4-dihydrothieno[2,3-d]pyrimidine-5-carboxamide]
reduction of inhibitory activity compared with AZ51 (PaTrmD [1]; PaTrmD): 6–16 fold

O=C(NCc1ccc(CNCc2ccccc2)cc1)c1csc2nc[nH]c(=O)c12 [Compound 14, N-(4-((Benzylamino)methyl)benzyl)-4-oxo-3,4-dihydrothieno[2,3-d]pyrimidine-5-carboxamide]
TrmD inhibitory activity (in words) (PaTrmD [1]; PaTrmD): submicromolar activity

N-(4-((Octylamino)methyl)benzyl)-4-propoxythieno[2,3-d]pyrimidine-5-carboxamide [Compound 43]
IC50 (PaTrmD [1]; [6]): > 50 µM

CCOCCOCCNCc1ccc(CNC(=O)c2csc3nc[nH]c(=O)c23)cc1 [Compound 26, N-(4-(((2-(2-Ethoxyethoxy)ethyl)amino)methyl)benzyl)-4-oxo-3,4-dihydrothieno[2,3-d]pyrimidine-5-carboxamide]
reduction of enzyme inhibitory activity compared with the alkyl chain (PaTrmD [1]; PaTrmD): 4–8 fold

O=C(NCc1ccc(CNC2CCCCC2)cc1)c1csc2nc[nH]c(=O)c12 [Compound 16, N-(4-((Cyclohexylamino)methyl)benzyl)-4-oxo-3,4-dihydrothieno[2,3-d]pyrimidine-5-carboxamide]
TrmD inhibitory activity (in words) (PaTrmD [1]; PaTrmD): submicromolar activity

4-(Hexyloxy)-N-(4-((octylamino)methyl)benzyl)thieno[2,3-d]pyrimidine-5-carboxamide [Compound 44]
IC50 (PaTrmD [1]; [6]): > 50 µM

CCCCCCCCNCc1ccc(CNC(=O)c2csc3nc[nH]c(=O)c23)cc1 [Compound 15, N-(4-((Octylamino)methyl)benzyl)-4-oxo-3,4-dihydrothieno[2,3-d]pyrimidine-5-carboxamide]
IC50 (PaTrmD [1]): 0.02 ± 0.01 µM
increase of IC50 when tRNA concentration was increased (PaTrmD [1]; PaTrmD, tRNA competition assay, from 0.02 to 0.26 μM): 13 fold
higher binding affinity (KD) to PaTrmD compared with AZ51 (PaTrmD [3]): ~50 fold
growth inhibitory activity at 100 μM [2]: showed growth inhibitory activity

CCCCCCCCCCNCc1ccc(CNC(=O)c2csc3nc[nH]c(=O)c23)cc1 [Compound 23, N-(4-((Decylamino)methyl)benzyl)-4-oxo-3,4-dihydrothieno[2,3-d]pyrimidine-5-carboxamide]
growth inhibitory activity at 100 μM [2]: showed growth inhibitory activity

O=C(NCc1ccc(CN2CCCCC2)cc1)c1csc2nc[nH]c(=O)c12 [Compound 9, 4-Oxo-N-(4-(piperidin-1-ylmethyl)benzyl)-3,4-dihydrothieno[2,3-d]pyrimidine-5-carboxamide]
reduction of inhibitory activity compared with AZ51 (PaTrmD [1]; PaTrmD): 6–16 fold

O=C(NCc1ccc(CNCCOCCO)cc1)c1csc2nc[nH]c(=O)c12 [Compound 25, N-(4-(((2-(2-Hydroxyethoxy)ethyl)amino)methyl)benzyl)-4-oxo-3,4-dihydrothieno[2,3-d]pyrimidine-5-carboxamide]
reduction of enzyme inhibitory activity compared with the alkyl chain (PaTrmD [1]; PaTrmD): 4–8 fold

4-Methoxy-N-(4-(morpholinomethyl)benzyl)thieno[2,3-d]pyrimidine-5-carboxamide [Compound 45]
IC50 (PaTrmD [1]; [6]): > 50 µM

O=C(NCc1ccc(CNC23CC4CC(CC(C4)C2)C3)cc1)c1csc2nc[nH]c(=O)c12 [Compound 17, N-(4-((((3s,5s,7s)-Adamantan-1-yl)amino)methyl)benzyl)-4-oxo-3,4-dihydrothieno[2,3-d]pyrimidine-5-carboxamide]
TrmD inhibitory activity (in words) (PaTrmD [1]; PaTrmD): submicromolar activity

CCCCCCCCN(Cc1ccccc1)Cc1ccc(CNC(=O)c2csc3nc[nH]c(=O)c23)cc1 [Compound 20, N-(4-((Benzyl(octyl)amino)methyl)benzyl)-4-oxo-3,4-dihydrothieno[2,3-d]pyrimidine-5-carboxamide]
TrmD inhibitory activity (in words) (PaTrmD [1]; PaTrmD): nearly abolished

NC1CCN(Cc2ccc(CNC(=O)c3csc4nc[nH]c(=O)c34)cc2)CC1 [AZ51]
faster on-rate (association rate) compared to SAH (PaTrmD [3]; PaTrmD): ~2 fold
slower off-rate (dissociation rate) compared to SAH (PaTrmD [3]; PaTrmD): ~30 fold
Tm higher than thermostabilization conferred by SAH (PaTrmD [4]): 17 °C
IC50 (PaTrmD [5]): 39 nM
IC50 (SaTrmD): 1200 nM
antibacterial activity (bacteria): lacked antibacterial activity

Source: paper PMC6748665 (Journal of Medicinal Chemistry, 2019)
